From PubChem BioAssay
NR2E3 ag-1 – activates human photoreceptor nuclear receptor NR2E3. Q9Y5X4. GST-NR2E3/biotin-RetCOR TR-FRET, 1536-well. inhibition of corepressor binding, % at 4.78 µM. 0.12% of 320,000 active. AID 2300;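 active = percent inhibition above the cutoff of mean plus 3 SD of all tested compounds, set per screening campaign, cut at about 20% in these data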;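 note: 0% = DMSO wells and 100% = biotin wells as full block of FRET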
Target sequence (Q9Y5X4 whole entry, looked up): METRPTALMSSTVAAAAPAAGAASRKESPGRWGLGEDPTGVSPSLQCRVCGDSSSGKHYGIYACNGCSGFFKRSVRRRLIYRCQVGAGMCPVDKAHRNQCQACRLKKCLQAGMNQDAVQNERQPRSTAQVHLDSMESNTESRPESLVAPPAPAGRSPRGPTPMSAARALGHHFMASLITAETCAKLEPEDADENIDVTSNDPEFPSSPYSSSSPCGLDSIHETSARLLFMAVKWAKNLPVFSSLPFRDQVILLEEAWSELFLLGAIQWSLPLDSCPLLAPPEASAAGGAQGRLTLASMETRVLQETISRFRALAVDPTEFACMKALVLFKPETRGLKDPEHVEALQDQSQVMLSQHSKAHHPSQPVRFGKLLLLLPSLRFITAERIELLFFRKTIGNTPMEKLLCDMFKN
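Material – GST-tagged NR2E3 plus biotinylated RetCOR corepressor · Quantity – NR2E3 fusion 1.35 nM · Times – 5 h incubation at 4 °C · Medium – pH 7.5 Tris-based buffer · Technique – TR-FRET, Eu(K)-anti-GST donor, streptavidin-D2 acceptor, ex 340, em 617/671 nm · Benchmarks – high control biotin, low control 0.6% DMSO · Format – 1536-well plates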
MC4R barr agon – human MC4R agonism via beta-arrestin; P32245; U2OS MC4R beta-arrestin complementation, luminescence; percent of melanotan II response, DMSO zero; activation, % at 8.9 µM; 0.98% of 360,000 active; AID 540308;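 active = activation above a per-plate cutoff, the mean activation of sample wells on that plate plus 3 SD, cut at about 8% in these data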
PG9 Ab binder – binds the HIV-1 gp120 antibody PG9; TR-FRET gp120-PG9 antibody binding; inhibition, % at 6.7 µM; 0.43% of 360,000 active; AID 624416; in the data active = inhibition above about 8.5%
Rev-erbA mod – modulates human Rev-erb alpha binding to DNA; P20393; Rev-erbα–FITC-DNA binding, fluorescence polarization, 90 min; activity, % at 10 µM; 0.79% of 370,000 active;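 active = activity above about 14%, limit read from the data; passing the limit was not always enough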;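 note: 0% = DMSO wells with 35 nM protein and 100% = DMSO wells with 750 nM protein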
NR2E3 ag-2 – human photoreceptor-specific nuclear receptor agonism. 0.35% of 360,000 active. inhibition of corepressor binding, % at 3.98 µM. CHO-S Gal4-NCOR/VP16-NR2E3 two-hybrid, luciferase;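 active = inhibition above the mean of all tested compounds plus 3 SD, cut at about 70% in these data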;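 note: 0% = DMSO with NR2E3 transfected cells and 100% = cells lacking NR2E3 construct; higher means lower luciferase signal from less NR2E3 corepressor binding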
MC4R antagonist – human MC4R antagonism in cAMP assay; P32245; MC4R-expressing cells, MTII-stimulated cAMP, LANCE TR-FRET; inhibition, % at 6.5 µM; 0.48% of 360,000 active; AID 540295;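 active = inhibition above its plate's cutoff, the mean of tested wells on that plate plus 3 SD, cut at about 29% in these data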;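 note: 0% = Melanotan II alone and 100% = Melanotan II plus saturating MCL0020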
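material = U2OS cells stably expressing human melanocortin 4 receptor (MC4R) | also added = Melanotan II challenge | dosing = single nominal compound dose of 6.5 µM | detection = TR-FRET with Eu-cAMP and labeled anti-cAMP, 671 nm | replication = singlicate | timing = compound 30 min, challenge 1 h, detection 1 h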
NR2E3 ag conf – NR2E3 agonism confirmed in two-hybrid assay; shares compounds with NR2E3 ag-2; 51% of 2,300 active; inhibition, % at 3.98 µM; CHO-S mammalian two-hybrid NR2E3-NCOR, luciferase luminescence;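 active = average inhibition above a cutoff equal to the mean inhibition of all tested compounds plus one SD, cut at about 70% in these data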;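 note: 0% = DMSO in NR2E3 cells and 100% = DMSO in cells lacking NR2E3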
VP16 counter – GAL4-VP16 reporter inhibition in NR2E3 agonist counterscreen. inhibition, % at 3.98 µM. 29% of 2,300 active. shares compounds with NR2E3 ag-2. CHO-S GAL4-VP16 luciferase reporter, luminescence;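 active = mean inhibition above a cutoff equal to the average over all tested compounds plus one standard deviation, cut at about 70% in these data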;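 note: luciferase from a UAS reporter driven by GAL4-VP16 transactivation; 0% = DMSO with VP16-transfected cells and 100% = DMSO with cells lacking VP16; higher means less reporter light so more repression of VP16 activity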
An asterisk follows results filed as active; . = not tested or not shown. Hits are enriched below; roughly 2.7% of the tested compounds scored in any of these assays.

SMILES	NR2E3 ag-1	MC4R barr agon	PG9 Ab binder	Rev-erbA mod	NR2E3 ag-2	MC4R antagonist	NR2E3 ag conf	VP16 counter
COc1ccc(NC(=O)COc2nsnc2N2CCOCC2)cc1	1	-2	0	1	-12	1	.	.
O=c1cc(C(F)(F)F)[nH]c2ccc(OC(F)(F)F)cc12	1	1	0	-1	79*	5	100*	73*
CC(=O)N1c2ccc(S(=O)(=O)NCCc3ccccc3)cc2CC1C (centres undefined)	-1	-2	-3	5	73*	10	55	50
COc1ccc(OC)c(-n2c(-c3cccc(O)c3)n[nH]c2=S)c1	4	-3	1	-2	18	1	.	.
CCN(CC(=O)Nc1cccc(OC)c1)c1ncnc2sc(C)c(C)c12	-1	-1	0	1	71*	2	88*	71*
NC(=O)SCC(=O)Nc1ccccc1C(=O)O	-2	0	-2	2	-21	6	.	.
CCc1nc(SCC(=O)Nc2nnc(C(C)C)s2)n[nH]1	.	0	-2	-6	-25	5	.	.
O=C(Nc1ccccc1C(=O)Nc1nnc(C(F)(F)F)s1)c1ccccc1Cl	2	-2	-2	2	100*	11	101*	93*
COc1ccc2c(CCNC(=O)c3ccc([N+](=O)[O-])cc3)c[nH]c2c1	0	-1	0	1	-29	1	.	.
O=C(Nc1ccc2c(c1)OCCO2)C1CC1c1ccccc1 (centres undefined)	3	1	-4	3	-25	14	.	.
COc1cc(OC)c(OC)cc1CN1CCSCC1	.	0	-3	-6	-13	0	.	.
COc1ccc(/C=N/N=C2\CC3CCC2(C)C3(C)C)cc1O (centres undefined)	-2	-1	0	3	74*	6	-3	2
O=C(Oc1cncc(Cl)c1)c1ccco1	2	-2	-1	2	-1	-4	.	.
O=C(O)CCSc1nnc(-c2ccc3c(c2)OCO3)o1	2	0	0	-2	53	14	30	40
Cc1cc(C(=O)N2CCOCC2)c(C)o1	0	-2	-1	-2	-23	5	.	.
CSc1ccc(-c2nc(CSCC(=O)NC3CC3)c(C)o2)cc1	4	-1	0	2	100*	-3	85*	84*
CCOC(=O)c1cc(NC(=O)c2cnccn2)cc(C(=O)OCC)c1	3	-3	-1	2	-5	1	.	.
Cc1nc2ccc(NS(=O)(=O)c3ccc(Br)cc3)cc2s1	1	2	-1	-7	85*	13	97*	76*
Cc1cc(Br)ccc1NC(=O)CN1CCN(c2ccccn2)CC1	0	1	0	2	2	-3	.	.
COc1ccc(C(=O)c2sc(Nc3ccccc3)nc2N)cc1	.	1	0	-2	-4	12	.	.
CC1CCCCC12NC(=O)N(CC(=O)Nc1ccc(N3CCOCC3)cc1)C2=O (centres undefined)	-2	-4	-3	-2	-4	5	.	.
COc1ccc(N2CCN(C(CNC(=O)c3ccco3)c3ccco3)CC2)cc1 (centres undefined)	-3	1	1	11	21	2	.	.
CN(C(=O)CSc1nccc(=O)[nH]1)C1CCCCC1	.	1	3	-1	13	-3	.	.
CCOC(=O)[C@]12CCCC=C1N(CCCOC)C(=O)[C@@H]2CC(=O)N1CCN(C(=O)C2CC2)CC1	.	.	.	0	.	.	.	.
CSc1ccc(CN(C)C(=O)c2ccc(S(=O)(=O)Nc3c(C)n(C)n(-c4ccccc4)c3=O)cc2)cc1	.	-1	0	-3	12	11	.	.
SMILES	NR2E3 ag-1	MC4R barr agon	PG9 Ab binder	Rev-erbA mod	NR2E3 ag-2	MC4R antagonist	NR2E3 ag conf	VP16 counter
COc1ccc(C(=O)Nc2ccc(C(=O)OCC(=O)c3ccccc3)cc2)cc1	2	0	1	2	-5	3	.	.
COc1ccc(C2NCCc3c2[nH]c2ccccc32)cc1CN1CCc2cc(OC)c(OC)cc2C1C (centres undefined)	.	0	.	.	5	13	.	.
Cc1ccc(S(=O)(=O)N2CCCCC2)cc1NCC(=O)Nc1ccc(Br)cc1F	.	5	1	-2	54	9	81*	72*
O=C(NCc1ccco1)c1cccc(NC(=O)c2ccccc2)c1	-3	-1	-1	3	50	16	23	22
Cc1ccc(CN2CC(C(=O)Nc3ncc(C)s3)CC2=O)cc1 (centres undefined)	.	-1	1	4	83*	-3	83*	17
COc1ccc(C(=O)C2CCCN(C(=O)CCC3=NNC(=O)CC3)C2)c(C)c1 (centres undefined)	0	2	0	0	0	26	.	.
COc1cnc(-c2ccccn2)nc1Oc1cccc(Cl)c1	1	-1	0	-2	62	0	15	3
O=C(COc1ccccc1Cl)Nc1ccc(NC(=O)c2ccco2)cc1	2	0	0	6	-22	-2	.	.
O=C1C2ON(c3ccccc3)C(c3ccncc3)C2C(=O)N1c1ccc(Br)cc1 (centres undefined)	-1	1	1	1	-27	1	.	.
O=C(COC(=O)c1cc2ccccc2cc1O)Nc1cccnc1Cl	0	4	-2	4	-56	9	.	.
Cc1ccc(CN2CC(=O)N3[C@H]4c5ccccc5OC[C@@H]4[C@H](c4ccccc4)[C@]3(C)C2=O)cc1	4	1	-3	-1	14	4	.	.
O=C(Cn1nc2sc3ccccc3n2c(=O)c1=O)c1cccs1	-2	1	0	4	24	-4	.	.
CC1(c2ccc3ccccc3c2)NC(=O)N(CC(=O)N2CCN(Cc3ccc(C#N)cc3)CC2)C1=O (centres undefined)	.	4	.	.	105*	0	90*	80*
Cc1nn2c(N)c(C#N)cnc2c1-c1ccccc1	-1	0	-1	3	-9	-6	.	.
O=C(Nc1ccc(Br)cc1)c1ccc(F)c(S(=O)(=O)NCc2cccs2)c1	1	1	-1	1	83*	20	97*	82*
O=S(=O)(c1ccccc1)c1nc(-c2ccccc2)oc1N1CCCCC1	5	0	-1	-4	-22	8	.	.
CN(C(=O)OC(C)(C)C)c1ccc(-c2nc3ccccc3s2)cc1	2	0	0	-1	89*	0	86*	77*
